The molecules below were run against Tyrosine-protein kinase JAK2 (Homo sapiens, UniProt O60674) (assay: Inhibition of JAK2 (unknown origin) incubated for 40 mins in presence of ATP by Kinase-glo luminescence assay). Details: not given.
Tyrosine-protein kinase JAK2, sequence (O60674 whole entry): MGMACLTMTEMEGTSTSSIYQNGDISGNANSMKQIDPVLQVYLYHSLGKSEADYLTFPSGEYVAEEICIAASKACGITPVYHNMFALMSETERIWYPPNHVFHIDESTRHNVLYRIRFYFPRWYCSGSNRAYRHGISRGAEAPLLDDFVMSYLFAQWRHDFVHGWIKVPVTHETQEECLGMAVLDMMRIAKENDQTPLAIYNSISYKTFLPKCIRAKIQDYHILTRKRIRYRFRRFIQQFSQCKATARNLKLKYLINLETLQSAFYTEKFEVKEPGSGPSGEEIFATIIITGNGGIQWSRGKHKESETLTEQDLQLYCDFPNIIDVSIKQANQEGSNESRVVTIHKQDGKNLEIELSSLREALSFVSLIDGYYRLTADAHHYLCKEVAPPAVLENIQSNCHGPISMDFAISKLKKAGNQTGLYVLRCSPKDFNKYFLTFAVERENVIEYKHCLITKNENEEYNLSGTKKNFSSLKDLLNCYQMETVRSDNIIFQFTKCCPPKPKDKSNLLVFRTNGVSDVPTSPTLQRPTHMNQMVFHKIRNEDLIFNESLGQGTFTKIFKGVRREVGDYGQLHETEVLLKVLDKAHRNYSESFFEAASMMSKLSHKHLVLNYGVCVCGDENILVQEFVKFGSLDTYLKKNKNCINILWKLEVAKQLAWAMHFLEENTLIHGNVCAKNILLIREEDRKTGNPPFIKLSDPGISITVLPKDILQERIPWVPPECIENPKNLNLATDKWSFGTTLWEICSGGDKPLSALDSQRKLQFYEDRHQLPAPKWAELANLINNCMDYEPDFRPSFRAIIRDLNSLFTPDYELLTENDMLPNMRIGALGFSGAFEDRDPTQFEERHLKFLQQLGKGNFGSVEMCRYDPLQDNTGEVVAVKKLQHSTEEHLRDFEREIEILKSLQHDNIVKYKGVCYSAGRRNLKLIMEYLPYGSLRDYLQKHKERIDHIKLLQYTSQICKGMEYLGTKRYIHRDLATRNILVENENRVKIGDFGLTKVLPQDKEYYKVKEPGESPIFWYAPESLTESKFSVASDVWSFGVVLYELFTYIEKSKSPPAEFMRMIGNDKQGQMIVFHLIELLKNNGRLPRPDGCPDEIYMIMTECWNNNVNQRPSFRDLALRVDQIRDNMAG

Row | SMILES | IC50 [nM]
1 | O=C(Nc1c[nH]nc1-c1nc(-c2ccc(CN3CCOCC3)cc2)c[nH]1)c1ccc([N+](=O)[O-])cc1 | 1180
2 | O=C(Nc1c[nH]nc1-c1nc(-c2ccc(CN3CCCCC3)cc2)c[nH]1)c1cccc(Cl)c1 | 16
3 | Cc1nc(Cl)cc(Nc2c[nH]nc2-c2nc(-c3ccc(CN4CCOCC4)cc3)c[nH]2)n1 | 8
4 | COc1ccc(C(=O)Nc2c[nH]nc2-c2nc(-c3ccc(CN4CCOCC4)cc3)c[nH]2)cc1 | 14

What follows are molecules tested against T1, Tyrosine-protein kinase JAK3 (Homo sapiens, UniProt P52333) (assay: Inhibition of JAK3 (unknown origin) incubated for 40 mins in presence of ATP by Kinase-glo luminescence assay). Details: not given.
T1 sequence (P52333 whole entry): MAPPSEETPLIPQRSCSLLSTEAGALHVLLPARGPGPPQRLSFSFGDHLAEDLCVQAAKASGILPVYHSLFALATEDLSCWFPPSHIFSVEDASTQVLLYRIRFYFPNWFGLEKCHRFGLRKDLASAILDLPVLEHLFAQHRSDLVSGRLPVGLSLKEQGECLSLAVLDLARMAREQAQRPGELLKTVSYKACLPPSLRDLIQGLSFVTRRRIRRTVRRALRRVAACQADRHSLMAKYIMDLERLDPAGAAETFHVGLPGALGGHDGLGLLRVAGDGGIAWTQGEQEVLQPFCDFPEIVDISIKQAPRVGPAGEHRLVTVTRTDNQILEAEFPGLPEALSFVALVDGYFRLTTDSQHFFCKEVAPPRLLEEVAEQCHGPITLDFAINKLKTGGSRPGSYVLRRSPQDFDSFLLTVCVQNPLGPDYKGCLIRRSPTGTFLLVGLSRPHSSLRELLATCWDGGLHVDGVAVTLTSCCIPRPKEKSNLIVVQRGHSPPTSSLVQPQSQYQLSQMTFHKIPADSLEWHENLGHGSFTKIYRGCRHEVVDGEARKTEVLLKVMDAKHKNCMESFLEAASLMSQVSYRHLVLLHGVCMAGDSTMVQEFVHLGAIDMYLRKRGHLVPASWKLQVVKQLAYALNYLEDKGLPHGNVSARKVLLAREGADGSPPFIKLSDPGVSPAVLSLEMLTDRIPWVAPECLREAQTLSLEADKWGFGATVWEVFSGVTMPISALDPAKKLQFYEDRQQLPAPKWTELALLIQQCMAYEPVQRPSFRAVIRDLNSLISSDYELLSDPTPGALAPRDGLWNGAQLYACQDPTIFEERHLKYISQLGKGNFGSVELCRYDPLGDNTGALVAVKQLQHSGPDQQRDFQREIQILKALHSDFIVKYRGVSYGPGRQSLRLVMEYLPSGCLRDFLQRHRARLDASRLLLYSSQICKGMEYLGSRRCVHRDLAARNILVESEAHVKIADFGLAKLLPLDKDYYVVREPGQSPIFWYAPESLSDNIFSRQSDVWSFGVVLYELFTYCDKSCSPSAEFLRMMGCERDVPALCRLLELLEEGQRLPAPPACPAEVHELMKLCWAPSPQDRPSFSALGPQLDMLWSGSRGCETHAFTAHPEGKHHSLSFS

Row | SMILES | IC50 [nM]
5 | O=C(Nc1c[nH]nc1-c1nc(-c2ccc(CN3CCCCC3)cc2)c[nH]1)c1cccc(Cl)c1 | 13
6 | Cc1nc(Cl)cc(Nc2c[nH]nc2-c2nc(-c3ccc(CN4CCOCC4)cc3)c[nH]2)n1 | 23
7 | O=C(Nc1c[nH]nc1-c1nc(-c2ccc(CN3CCOCC3)cc2)c[nH]1)c1ccc(Cl)cc1 | 64
8 | COc1ccc(C(=O)Nc2c[nH]nc2-c2nc(-c3ccc(CN4CCOCC4)cc3)c[nH]2)cc1 | 24

Each molecule was assayed against T2, Aurora kinase A (Homo sapiens, UniProt O14965) (assay: Inhibition of Aurora A (unknown origin) incubated for 40 mins in presence of ATP by Kinase-glo luminescence assay). Details: not given.
T2 sequence (O14965 whole entry): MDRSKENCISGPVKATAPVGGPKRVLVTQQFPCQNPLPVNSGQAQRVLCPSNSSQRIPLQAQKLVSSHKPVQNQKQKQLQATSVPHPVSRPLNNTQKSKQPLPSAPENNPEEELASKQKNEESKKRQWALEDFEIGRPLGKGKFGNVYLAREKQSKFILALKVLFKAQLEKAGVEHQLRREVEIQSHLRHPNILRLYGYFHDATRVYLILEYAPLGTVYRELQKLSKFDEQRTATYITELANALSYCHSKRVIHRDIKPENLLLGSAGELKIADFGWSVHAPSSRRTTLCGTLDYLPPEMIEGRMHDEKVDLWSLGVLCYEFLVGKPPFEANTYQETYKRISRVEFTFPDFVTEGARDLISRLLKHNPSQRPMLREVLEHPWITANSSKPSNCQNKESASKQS

Row | SMILES | IC50 [nM]
9 | O=C(Nc1c[nH]nc1-c1nc(-c2ccc(CN3CCOCC3)cc2)c[nH]1)c1ccc([N+](=O)[O-])cc1 | 466
10 | COc1ccc(C(=O)Nc2c[nH]nc2-c2nc(-c3ccc(CN4CCCCC4)cc3)c[nH]2)cc1 | 1520
11 | O=C(Nc1c[nH]nc1-c1nc(-c2ccc(CN3CCCCC3)cc2)c[nH]1)c1cccc(Cl)c1 | 1130
12 | Cc1nc(Cl)cc(Nc2c[nH]nc2-c2nc(-c3ccc(CN4CCOCC4)cc3)c[nH]2)n1 | 145
13 | O=C(Nc1c[nH]nc1-c1nc(-c2ccc(CN3CCOCC3)cc2)c[nH]1)c1ccc(Cl)cc1 | 2510
14 | COc1ccc(C(=O)Nc2c[nH]nc2-c2nc(-c3ccc(CN4CCOCC4)cc3)c[nH]2)cc1 | 359
15 | O=C(Nc1c[nH]nc1-c1nc(-c2ccc(CN3CCCCC3)cc2)c[nH]1)c1ccc(Cl)cc1 | 2060

These molecules were tested against Aurora kinase B (Homo sapiens, UniProt Q96GD4) (assay: Inhibition of Aurora B (unknown origin) incubated for 40 mins in presence of ATP by Kinase-glo luminescence assay). Details: not given.
Outline: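 Kinase reaction at 30 °C for 40 min in 40 mM Tris pH 7.4, 10 mM MgCl2, 0.1 mg/ml BSA, 1 mM DTT, 10 µM ATP, kinase plus substrate; compounds added from 10% DMSO dilutions (1% DMSO final). Remaining ATP measured by Kinase-Glo Plus luminescence; IC50 from nonlinear regression, normalized dose-response fit.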

Aurora kinase B, sequence (Q96GD4 whole entry): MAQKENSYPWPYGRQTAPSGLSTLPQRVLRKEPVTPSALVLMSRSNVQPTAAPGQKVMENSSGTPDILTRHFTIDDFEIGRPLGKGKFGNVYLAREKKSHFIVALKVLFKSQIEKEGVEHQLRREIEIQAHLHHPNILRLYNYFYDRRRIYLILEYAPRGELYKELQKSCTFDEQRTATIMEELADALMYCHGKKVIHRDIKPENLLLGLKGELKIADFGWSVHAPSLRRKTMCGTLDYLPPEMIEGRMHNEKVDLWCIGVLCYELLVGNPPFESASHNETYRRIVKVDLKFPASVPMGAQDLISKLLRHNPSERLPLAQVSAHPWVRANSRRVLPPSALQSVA

Row | SMILES | IC50 [nM]
16 | O=C(Nc1c[nH]nc1-c1nc(-c2ccc(CN3CCOCC3)cc2)c[nH]1)c1ccc([N+](=O)[O-])cc1 | 650
17 | COc1ccc(C(=O)Nc2c[nH]nc2-c2nc(-c3ccc(CN4CCOCC4)cc3)c[nH]2)cc1 | > 1000
18 | O=C(Nc1c[nH]nc1-c1nc2ccc(CN3CCOCC3)cc2[nH]1)NC1CC1 [AT-9283] | 62

The molecules below were run on K562 (assay: Antiproliferative activity against human K562 cells assessed as reduction in cell growth measured after 72 hrs by CCK8 assay). Details: K562, 72 h.
Type: functional, cell-based

Row | SMILES | IC50 [nM]
19 | O=C(Nc1c[nH]nc1-c1nc(-c2ccc(CN3CCOCC3)cc2)c[nH]1)c1ccc([N+](=O)[O-])cc1 | 4340
20 | COc1ccc(C(=O)Nc2c[nH]nc2-c2nc(-c3ccc(CN4CCCCC4)cc3)c[nH]2)cc1 | > 10000
21 | O=C(Nc1c[nH]nc1-c1nc(-c2ccc(CN3CCCCC3)cc2)c[nH]1)c1cccc(Cl)c1 | 2500
22 | Cc1nc(Cl)cc(Nc2c[nH]nc2-c2nc(-c3ccc(CN4CCOCC4)cc3)c[nH]2)n1 | 10000
23 | O=C(Nc1c[nH]nc1-c1nc(-c2ccc(CN3CCOCC3)cc2)c[nH]1)c1ccc(Cl)cc1 | 2630
24 | O=C(Nc1c[nH]nc1-c1nc(-c2ccc(CN3CCOCC3)cc2)c[nH]1)c1ccccc1 | > 10000
25 | COc1ccc(C(=O)Nc2c[nH]nc2-c2nc(-c3ccc(CN4CCOCC4)cc3)c[nH]2)cc1 | 5650
26 | O=C(Nc1c[nH]nc1-c1nc(-c2ccc(CN3CCCCC3)cc2)c[nH]1)c1ccc(Cl)cc1 | > 10000
27 | CSc1nc(Cl)c(C)c(Nc2c[nH]nc2-c2ncc(-c3ccc(OCCCN4CCOCC4)cc3)[nH]2)n1 | 9880

These molecules were tested on HCT-116 (assay: Antiproliferative activity against human HCT116 cells assessed as reduction in cell growth measured after 72 hrs by CCK8 assay). Details: HCT-116, 72 h.
Type: functional, cell-based

Row | SMILES | IC50 [nM]
28 | O=C(Nc1c[nH]nc1-c1nc(-c2ccc(CN3CCOCC3)cc2)c[nH]1)c1ccc([N+](=O)[O-])cc1 | 5210
29 | COc1ccc(C(=O)Nc2c[nH]nc2-c2nc(-c3ccc(CN4CCCCC4)cc3)c[nH]2)cc1 | > 10000
30 | O=C(Nc1c[nH]nc1-c1nc(-c2ccc(CN3CCCCC3)cc2)c[nH]1)c1cccc(Cl)c1 | > 10000
31 | Cc1nc(Cl)cc(Nc2c[nH]nc2-c2nc(-c3ccc(CN4CCOCC4)cc3)c[nH]2)n1 | > 10000
32 | O=C(Nc1c[nH]nc1-c1nc(-c2ccc(CN3CCOCC3)cc2)c[nH]1)c1ccc(Cl)cc1 | > 10000
33 | O=C(Nc1c[nH]nc1-c1nc(-c2ccc(CN3CCOCC3)cc2)c[nH]1)c1ccccc1 | > 10000
34 | COc1ccc(C(=O)Nc2c[nH]nc2-c2nc(-c3ccc(CN4CCOCC4)cc3)c[nH]2)cc1 | > 10000
35 | O=C(Nc1c[nH]nc1-c1nc(-c2ccc(CN3CCCCC3)cc2)c[nH]1)c1ccc(Cl)cc1 | 1590
36 | CSc1nc(Cl)c(C)c(Nc2c[nH]nc2-c2ncc(-c3ccc(OCCCN4CCOCC4)cc3)[nH]2)n1 | 16100

What follows are molecules tested on K562 (assay: Cell cycle arrest in human K562 cells assessed as accumulation of diploid cells at G2 phase at 10 uM incubated for 48 hrs by propidium iodide staining based flow cytometric analysis (reference value: 7.73 %)). Details: not given.
Type: functional

Row | SMILES | Activity [%]
37 | O=C(Nc1c[nH]nc1-c1nc2ccc(CN3CCOCC3)cc2[nH]1)NC1CC1 [AT-9283] | 14.99

What follows are molecules tested on K562 (assay: Cell cycle arrest in human K562 cells assessed as accumulation of diploid cells at S phase at 10 uM incubated for 48 hrs by propidium iodide staining based flow cytometric analysis (reference value: 35.94 %)). Details: not given.
Type: functional

Row | SMILES | Activity [%]
38 | O=C(Nc1c[nH]nc1-c1nc2ccc(CN3CCOCC3)cc2[nH]1)NC1CC1 [AT-9283] | 32.31

Species on record: Homo sapiens
Assay: Selectivity for JAK2 (unknown origin) over Aurora B (unknown origin)
Details: not given

Row | SMILES | Selectivity ratio
39 | O=C(Nc1c[nH]nc1-c1nc(-c2ccc(CN3CCCCC3)cc2)c[nH]1)c1cccc(Cl)c1 | 20
40 | COc1ccc(C(=O)Nc2c[nH]nc2-c2nc(-c3ccc(CN4CCOCC4)cc3)c[nH]2)cc1 | 20

Species on record: Homo sapiens
Assay: Selectivity for JAK3 (unknown origin) over Aurora B (unknown origin)
Details: not given

Row | SMILES | Selectivity ratio
41 | O=C(Nc1c[nH]nc1-c1nc(-c2ccc(CN3CCCCC3)cc2)c[nH]1)c1cccc(Cl)c1 | 20
42 | COc1ccc(C(=O)Nc2c[nH]nc2-c2nc(-c3ccc(CN4CCOCC4)cc3)c[nH]2)cc1 | 20

The molecules below were run on HCT-116 (assay: Cell cycle arrest in human HCT116 cells assessed as accumulation of diploid cells at G1 phase at 10 uM incubated for 48 hrs by propidium iodide staining based flow cytometric analysis (reference value: 77.62 %)). Details: not given.
Type: functional

Row | SMILES | Activity [%]
43 | O=C(Nc1c[nH]nc1-c1nc2ccc(CN3CCOCC3)cc2[nH]1)NC1CC1 [AT-9283] | 66.56

The molecules below were run on HCT-116 (assay: Cell cycle arrest in human HCT116 cells assessed as accumulation of diploid cells at G2 phase at 10 uM incubated for 48 hrs by propidium iodide staining based flow cytometric analysis (reference value: 10.46 %)). Details: not given.
Type: functional

Row | SMILES | Activity [%]
44 | O=C(Nc1c[nH]nc1-c1nc2ccc(CN3CCOCC3)cc2[nH]1)NC1CC1 [AT-9283] | 25.19

Each molecule was assayed on HCT-116 (assay: Cell cycle arrest in human HCT116 cells assessed as accumulation of diploid cells at S phase at 10 uM incubated for 48 hrs by propidium iodide staining based flow cytometric analysis (reference value: 11.92 %)). Details: not given.
Type: functional

Row | SMILES | Activity [%]
45 | O=C(Nc1c[nH]nc1-c1nc2ccc(CN3CCOCC3)cc2[nH]1)NC1CC1 [AT-9283] | 8.24

Each molecule was assayed on HCT-116 (assay: Cell cycle arrest in human HCT116 cells assessed as accumulation at […] phase at 10 uM incubated for 48 hrs by propidium iodide staining based flow cytometric analysis (reference value: 2.01 %)). Details: not given.
Type: functional

Row | SMILES | Activity [%]
46 | O=C(Nc1c[nH]nc1-c1nc2ccc(CN3CCOCC3)cc2[nH]1)NC1CC1 [AT-9283] | 1.98

Species on record: Homo sapiens
Assay: Selectivity for JAK2 (unknown origin) over Aurora A (unknown origin)
Details: not given

Row | SMILES | Selectivity ratio
47 | O=C(Nc1c[nH]nc1-c1nc(-c2ccc(CN3CCCCC3)cc2)c[nH]1)c1cccc(Cl)c1 | 20
48 | COc1ccc(C(=O)Nc2c[nH]nc2-c2nc(-c3ccc(CN4CCOCC4)cc3)c[nH]2)cc1 | 20

Species on record: Homo sapiens
Assay: Selectivity for JAK3 (unknown origin) over Aurora A (unknown origin)
Details: not given

Row | SMILES | Selectivity ratio
49 | O=C(Nc1c[nH]nc1-c1nc(-c2ccc(CN3CCCCC3)cc2)c[nH]1)c1cccc(Cl)c1 | 20
50 | COc1ccc(C(=O)Nc2c[nH]nc2-c2nc(-c3ccc(CN4CCOCC4)cc3)c[nH]2)cc1 | 20

Reference: ChEMBL document CHEMBL4706620, “Design, synthesis, biological activity evaluation of 3-(4-phenyl-1H-imidazol-2-yl)-1H-pyrazole derivatives as potent JAK 2/3 and aurora A/B kinases multi-targeted inhibitors” (Eur J Med Chem, 2021)
